Experimental data gathered from unrelated publications.
Compare with care: the assays were run in different laboratories.
Adora1: Adenosine receptor A1 (Adora1, Rattus norvegicus, UniProt P25099)
MAOB: Amine oxidase [flavin-containing] B (MAOB, Homo sapiens, UniProt P27338)
CA9: Carbonic anhydrase 9 (CA9, Homo sapiens, UniProt Q16790)
CHRM4: Muscarinic acetylcholine receptor M4 (CHRM4, Homo sapiens, UniProt P08173)
HRH1: Histamine H1 receptor (HRH1, Homo sapiens, UniProt P35367)

Structure (SMILES) | target | assay | test system | conditions | inhibition [%]
Cn1cnc(Br)c1C1=CN(c2ncnc3[nH]cnc23)CCS1 | Dual specificity tyrosine-phosphorylation-regulated kinase 4 (DYRK4, Homo sapiens, UniProt Q9NR20) | enzyme activity, inhibitor, radiometric | – | 2 µM | 72.2
CCCCCC(C)N1CCCn2c1nc1c2c(=O)n(C)c(=O)n1C (stereo not drawn) | Adora1 | ligand displacement, radioligand | – | 25 µM, cell membranes | 30
O=C(Nc1ccccc1)c1ccc(Cl)cc1 | MAOB | enzyme activity, inhibitor | – | 1 µM, 20 min | 24
CCOC(=O)C1CSc2[nH]c(=O)sc2C1c1cn(-c2ccccc2)nc1-c1ccc(Cl)cc1 (stereo not drawn) | CA9 | enzyme activity, inhibitor | – | 10 nM | 12
Oc1cccc(Nc2nc(-c3ccc(F)cc3F)cs2)c1 | Endothelin receptor type B (EDNRB, Homo sapiens, UniProt P24530) | cell-free assay | – | 10 µM | -4.3
N#Cc1cc(Cn2c(N3CCCC3)nc3ccccc32)ccc1F | CHRM4 | ligand displacement | – | 10 µM | -6.19
O=C(Nc1ccc([N+](=O)[O-])cc1Cl)c1cc2ccccc2s1 | MAOB | enzyme activity, inhibitor | – | 1 µM, 20 min | 40
Cc1ccc(-n2nc(C(C)(C)C)cc2NC(=O)Nc2ccc(OCCN3CCOCC3)c3ccccc23)cc1 | Tyrosine-protein phosphatase non-receptor type 2 (PTPN2, Homo sapiens, UniProt P17706) | enzyme activity, inhibitor | – | 10 µM | 17
O=c1c2ccccc2c(Cc2ccc(Cl)cc2)nn1C1CCCNCC1 (stereo not drawn) | KCNU1 (Homo sapiens, UniProt A8MYU2) | ion current, inhibitor, patch clamp | HEK293 | 10 µM | 34
CCN1CCCn2c1nc1c2c(=O)n(C)c(=O)n1C | Adora1 | ligand displacement, radioligand | – | 25 µM, cell membranes | 42
N#Cc1ccc(NC(=O)c2ccc3c(c2)OCO3)cc1 | MAOB | enzyme activity, inhibitor | – | 1 µM, 20 min | 87
CN(C)C1CCN(CC#Cc2nn(C3CCCC3)c3nc(NCc4ccccc4)ncc23)C1 (stereo not drawn) | Serine/threonine-protein kinase N1 (PKN1, Homo sapiens, UniProt Q16512) | enzyme activity, inhibitor, FRET | – | 10 µM | 4
CCOC(=O)C1CSc2[nH]c(=O)sc2C1c1cn(-c2ccccc2)nc1-c1ccc(C)cc1 (stereo not drawn) | CA9 | enzyme activity, inhibitor | – | 10 nM | 18.9
CNC(=O)c1csc(Nc2cccc(C)n2)n1 | MAOB | enzyme activity, inhibitor, fluorescence | – | 30 µM | 53
C#CCN1CCCn2c1nc1c2c(=O)n(C)c(=O)n1C | Adora1 | ligand displacement, radioligand | – | 25 µM, cell membranes | 46
O=C(Nc1ccc([N+](=O)[O-])cc1)c1ccc([N+](=O)[O-])cc1Cl | MAOB | enzyme activity, inhibitor | – | 1 µM, 20 min | 68
C=CN1CCCn2c1nc1c2c(=O)n(C)c(=O)n1C | Adora1 | ligand displacement, radioligand | – | 25 µM, cell membranes | 30
COc1cc(N)ccc1NC(=O)c1ccccc1 | MAOB | enzyme activity, inhibitor | – | 1 µM, 20 min | 1
CN1CCCn2c1nc1c2c(=O)n(C)c(=O)n1C | Adora1 | ligand displacement, radioligand | – | 25 µM, cell membranes | 28
CCOC(=O)C1CSc2[nH]c(=O)sc2C1c1cn(-c2ccccc2)nc1-c1ccc(OC)cc1 (stereo not drawn) | CA9 | enzyme activity, inhibitor | – | 0.1 µM | 53.6
O=C(Nc1ccc(C(F)(F)F)cc1C(F)(F)F)c1cc(Cl)ccc1O | MAOB | enzyme activity, inhibitor | – | 1 µM, 20 min | 84
O=C1NC(=S)C(=Cc2cn(-c3ccccc3)nc2-c2ccc(Br)cc2)S1 | CA9 | enzyme activity, inhibitor | – | 10 µM | 83.7
COc1cc(NC(C)=O)c(Cl)cc1C(=O)Nc1nccs1 | HRH1 | cell-free assay | – | 10 µM | -2
CCOC(=O)C1CSc2[nH]c(=O)sc2C1c1cn(-c2ccccc2)nc1-c1ccc(Br)cc1 (stereo not drawn) | CA9 | enzyme activity, inhibitor | – | 0.1 µM | 42.2
CCOc1ccc(C(=O)Nc2ccc(OC(F)(F)F)cc2)cc1OCC | MAOB | enzyme activity, inhibitor | – | 1 µM, 20 min | 1
N#CC1CSc2[nH]c(=O)sc2C1c1cn(-c2ccccc2)nc1-c1ccc(Br)cc1 (stereo not drawn) | CA9 | enzyme activity, inhibitor | – | 0.1 µM | 60.1
O=C(c1ccc(Cl)cc1)N(Cc1ccccc1)C1CCCCC1 | HRH1 | cell-free assay | – | 10 µM | -0.7
CCN(CC)c1ccc(C2Nc3ccc(C(=O)c4ccccc4)cc3NC3=C2C(=O)CC(C)(C)C3)cc1 (stereo not drawn) | CHRM4 | ligand displacement, radioligand | – | 10 µM | -1
CS(=O)(=O)Nc1cccc2cccnc12 | Lactoylglutathione lyase (GLO1, Homo sapiens, UniProt Q04760) | enzyme activity, inhibitor, absorbance | – | 50 µM | > 21
Cc1ccc(NC(=O)c2cc(Cl)ccc2O)cc1[N+](=O)[O-] | MAOB | enzyme activity, inhibitor | – | 1 µM, 20 min | 85
